In article PMC3319430 (Journal of Medicinal Chemistry, 2009):
Blank lines part the entries; values can stand above or below the compound they belong to.

Legend:
[1] = cited from earlier work
[2] = cited from earlier work; remark: listed apart in the source
CFTR [3] = molecular target: T1, CFTR (Homo sapiens, UniProt P13569); experiment: Cell-attached single-channel patch-clamp recordings of CFTR; assay type: cell-based; details: 1 µM
[4] = test system: renal cysts in E13.5 embryonic kidneys; experiment: Embryonic kidney organ culture model of polycystic kidney disease; parameters: species or system mouse
Method in brief: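 Metanephroi from E13.5 mouse embryos, on porous inserts in DMEM/Ham's F-12 with glutamine, HEPES, insulin, transferrin, selenium, prostaglandin E, T3 and antibiotics, 37 °C humidified CO2. Medium with 100 µM 8-Br-cAMP ± test compound replaced every 12 h. For preformed cysts, compound was added at day 3 of 8-Br-cAMP. Transmitted-light images were taken, and % cyst area = total cyst area/total kidney area; 6–8 kidneys.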

[5] = test system: calcium-activated chloride channels; experiment: UTP-induced chloride current in cystic fibrosis; assay type: cell-based, human; details: 10 or 20 µM
Method in brief: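 Short-circuit current in cystic fibrosis human bronchial epithelial cells on inserts in Ussing chambers. Krebs-bicarbonate solution on both sides, gassed with 5% CO2 in air, 37 °C. ENaC was blocked with 10 µM amiloride. Calcium-activated chloride channels were stimulated with 100 µM UTP, and test compound was added.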

human wild-type CFTR = human wild-type CFTR (Homo sapiens, UniProt P13569); experiment: Whole-cell patch-clamp in CFTR-expressing FRT cells; assay type: cell-based; details: 500 nM; ±100 mV
human wild-type CFTR, sequence (P13569 whole entry): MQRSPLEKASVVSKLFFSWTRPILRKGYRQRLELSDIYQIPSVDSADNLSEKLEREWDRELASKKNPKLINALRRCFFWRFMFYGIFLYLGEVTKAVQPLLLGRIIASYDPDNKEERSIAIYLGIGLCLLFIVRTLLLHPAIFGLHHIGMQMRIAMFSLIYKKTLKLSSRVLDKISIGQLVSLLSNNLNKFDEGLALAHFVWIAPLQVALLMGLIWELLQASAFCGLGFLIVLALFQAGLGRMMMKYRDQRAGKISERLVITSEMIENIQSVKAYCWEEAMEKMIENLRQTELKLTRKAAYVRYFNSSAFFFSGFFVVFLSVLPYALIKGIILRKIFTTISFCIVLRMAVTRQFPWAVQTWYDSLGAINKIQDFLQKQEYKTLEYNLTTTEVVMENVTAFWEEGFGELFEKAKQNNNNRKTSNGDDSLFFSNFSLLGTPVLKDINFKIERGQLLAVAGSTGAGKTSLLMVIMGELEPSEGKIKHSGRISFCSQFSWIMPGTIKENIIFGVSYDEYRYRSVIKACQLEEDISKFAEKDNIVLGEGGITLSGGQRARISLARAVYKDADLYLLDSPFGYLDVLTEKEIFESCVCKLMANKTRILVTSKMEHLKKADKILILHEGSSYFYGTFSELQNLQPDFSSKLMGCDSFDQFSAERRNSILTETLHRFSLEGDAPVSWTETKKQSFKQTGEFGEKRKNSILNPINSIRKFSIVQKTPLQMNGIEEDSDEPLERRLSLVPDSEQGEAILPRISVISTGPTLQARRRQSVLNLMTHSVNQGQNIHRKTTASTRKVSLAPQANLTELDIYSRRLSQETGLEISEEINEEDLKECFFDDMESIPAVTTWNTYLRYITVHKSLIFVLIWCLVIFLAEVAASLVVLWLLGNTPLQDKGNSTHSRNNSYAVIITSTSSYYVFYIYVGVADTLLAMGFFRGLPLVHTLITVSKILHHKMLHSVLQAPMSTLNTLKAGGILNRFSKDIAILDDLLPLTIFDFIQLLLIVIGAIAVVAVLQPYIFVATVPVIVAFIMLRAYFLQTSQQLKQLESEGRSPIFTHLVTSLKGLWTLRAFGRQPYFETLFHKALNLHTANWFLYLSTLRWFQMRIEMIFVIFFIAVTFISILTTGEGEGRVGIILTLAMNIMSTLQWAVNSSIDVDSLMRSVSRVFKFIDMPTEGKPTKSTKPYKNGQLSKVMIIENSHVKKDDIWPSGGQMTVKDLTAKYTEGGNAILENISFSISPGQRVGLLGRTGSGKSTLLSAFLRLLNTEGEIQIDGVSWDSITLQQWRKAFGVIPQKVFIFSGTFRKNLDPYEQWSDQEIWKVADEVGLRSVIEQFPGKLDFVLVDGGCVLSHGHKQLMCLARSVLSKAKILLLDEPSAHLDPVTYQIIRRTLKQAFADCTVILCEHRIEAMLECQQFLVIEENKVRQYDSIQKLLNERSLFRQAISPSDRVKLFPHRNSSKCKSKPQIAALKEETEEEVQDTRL

[6] = molecular target: CFTR chloride conductance (Homo sapiens, UniProt P13569); experiment: Apical membrane chloride current; assay type: cell-based
CFTR chloride conductance, sequence (P13569 whole entry): as above

CFTR [7] = molecular target: T1, CFTR; experiment: Fluorescence platereader assay of CFTR-mediated iodide influx; assay type: cell-based; details: result in words
Method in brief: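 FRT cells co-expressing human wild-type CFTR and YFP-H148Q halide sensor, assayed 48 h after plating at confluence. After PBS washes, cells were activated with 5 µM forskolin, 100 µM IBMX and 25 µM apigenin. Test compound was added 5 min later, 25 µM final, for 15 min. Fluorescence was read 2 s baseline, then 10 s after iodide-for-chloride PBS addition. Initial influx rate was fitted by nonlinear regression.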

T1 sequence (P13569 whole entry): as above

SMILES: O=C(O)c1ccc(/C=C2\SC(=S)N(c3cccc(C(F)(F)F)c3)C2=O)cc1 [CFTRinh-172]
Aqueous solubility [1]: low aqueous solubility
Toxicity [2]: low toxicity

Mean channel closed time (CFTR [3]): greatly increased
Mean channel open time (CFTR [3]): did not significantly change
Unitary conductance (CFTR [3]; +80 mV): did not change
Channel open probability (Po) (CFTR [3]; forskolin 10 µM and IBMX 100 µM, control 0.50 ± 0.04): 0.14 ± 0.03
Kidney growth ([4]; in culture medium): did not affect kidney growth
CFTR current-voltage relationship after addition (human wild-type CFTR): remained linear
Potency with apigenin or IBMX as agonists compared to CPT-cAMP ([6]; apigenin (100 µM) or IBMX (100 µM)): mildly reduced
SMILES: Cc1ccc(C2Nc3ccccc3-n3c(-c4ccccc4)c4c(=O)n(C)c(=O)n(C)c4c32)o1 (stereo not shown) [PPQ-102, 7,9-Dimethyl-11-phenyl-6-(5-methylfuran-2-yl)-5,6-dihydropyrimido[4′,5′-3,4]pyrrolo[1,2-a]quinoxaline-8,10-(7H,9H)-dione]
Inhibition of cyst formation (percentage area occupied by cysts) ([4]; 0.5 µM, 100 µM 8-Br-cAMP, 4 days in culture): > 60%
Reversibility of cyst inhibition ([4]; 2.5 µM removed after 3 days, 8-Br-cAMP continued): reversible
Size of preformed cysts ([4]; 5 µM added at day 3 of 8-Br-cAMP, over 1 and 2 days): remarkable reduction in cyst size
Cysts at 2.5 and 5 µM ([4]; 2.5 and 5 µM, 100 µM 8-Br-cAMP, 4 days): near complete absence of cysts
Inhibition of UTP-induced chloride currents [5]: little inhibition
Reversibility of inhibition ([6]; 30 min incubation with 2 µM followed by 10 min washout): complete restoration of CFTR chloride current

CFTR inhibition activity (CFTR [7]): abolished CFTR inhibition activity
SMILES: Cc1ccc(C(=O)Nc2ccccc2-n2cc3c(c2-c2ccccc2)c(=O)n(C)c(=O)n3C)o1 [PPQ-102b, N-(2-(1,3-Dimethyl-2,4-dioxo-5-phenyl-3,4-dihydro-1H-pyrrolo[3,4-d]pyrimidin-6(2H)-yl)phenyl)-5-methylfuran-2-carboxamide]
